Source: PMC6976987 (Molecular Genetics and Metabolism Reports, 2020)
Read-outs that look alike come from different tables or passages of the source.

Assay type: in vivo, human
Conditions: for AUC: AUC0-τ; for AUC / AUC(0-inf) / Cmax: mean (SD); for AUC(0-inf): AUC0-∞; for Tmax: median (minimum, maximum)
Summary of the method: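 Open-label, fixed-sequence study in healthy CYP2D6 non-poor metabolizers. Oral test compound 84 mg, fasted: single dose Day 1, BID Days 2–8, then BID with a strong CYP3A/P-gp inhibitor 400 mg QD Days 9–15. Plasma sampled to 36 h Day 1, 12 h Day 8, 72 h Day 15, plus pre-dose samples. LC-MS/MS, LLOQ 0.2 ng/mL. Non-compartmental PK; ratios from log-transformed mixed-effects model with 90% CI.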

[1] = CYP2D6 EMs only, eliglustat 84 mg BID with ketoconazole 400 mg QD
[2] = CYP2D6 non-PMs, eliglustat 84 mg BID with ketoconazole 400 mg QD
[3] = human, plasma, oral, 84 mg, eliglustat 84 mg BID, Days 2 to 8, all (N = 33)
[4] = human, plasma, oral, 84 mg, eliglustat 84 mg single dose, Day 1, all (N = 36)
[5] = human, plasma, oral, eliglustat 84 mg BID + ketoconazole 400 mg QD, Days 9 to 15, all (N = 33)

increase in eliglustat AUC0-τ compared to eliglustat alone [1]: 4.4 fold | increase in eliglustat Cmax compared to eliglustat alone [1]: 4.0 fold | increase in eliglustat AUC0-τ (exposure) compared to eliglustat alone [2]: 4.3 fold | increase in eliglustat Cmax compared to eliglustat alone [2]: 3.8 fold | Ratio (%) of geometric least squares mean, Cmax (all subjects, multiple dose, test 400 mg ketoconazole oral QD + 84 mg eliglustat oral BID (N = 33) vs reference 84 mg eliglustat oral BID alone (N = 33)): 3.84% | Ratio (%) of geometric least squares mean, AUC0-t (all subjects, multiple dose, test 400 mg ketoconazole oral QD + 84 mg eliglustat oral BID (N = 33) vs reference 84 mg eliglustat oral BID alone (N = 33), 0 to 12 h): 4.27% | increase in eliglustat exposure (co-administered with ketoconazole (discussion, rounded)): 4 fold | half-life (human, plasma, oral, 84 mg): 5.1 h | AUC (human, plasma, oral, 84 mg, eliglustat 84 mg BID, Days 2 to 8, CYP2D6 EMs only (N = 31), 0 to 12 h): 119 ng·h/mL | AUC (human, plasma, oral, 84 mg, eliglustat 84 mg BID, Days 2 to 8, all (N = 33), 0 to 12 h): 113 ng·h/mL | AUC(0-inf) (human, plasma, oral, 84 mg, eliglustat 84 mg single dose, Day 1, CYP2D6 EMs only (N = 32)): 77.2 ng·h/mL | AUC(0-inf) (human, plasma, oral, 84 mg, eliglustat 84 mg single dose, Day 1, all (N = 34)): 73.2 ng·h/mL | Cmax (human, plasma, oral, 84 mg, eliglustat 84 mg BID, Days 2 to 8, CYP2D6 EMs only (N = 31)): 19.5 ng/mL | Cmax [3]: 18.6 ng/mL | Cmax (human, plasma, oral, 84 mg, eliglustat 84 mg single dose, Day 1, CYP2D6 EMs only (N = 34)): 10.3 ng/mL | Cmax [4]: 9.87 ng/mL | Tmax [3]: 2 h | Tmax [4]: 1.6 h | AUC (human, plasma, oral, eliglustat 84 mg BID + ketoconazole 400 mg QD, Days 9 to 15, CYP2D6 EMs only (N = 31), 0 to 12 h): 501 ng·h/mL | AUC (human, plasma, oral, eliglustat 84 mg BID + ketoconazole 400 mg QD, Days 9 to 15, all (N = 33), 0 to 12 h): 474 ng·h/mL | Cmax (human, plasma, oral, eliglustat 84 mg BID + ketoconazole 400 mg QD, Days 9 to 15, CYP2D6 EMs only (N = 31)): 71 ng/mL | Cmax [5]: 67.2 ng/mL | Tmax [5]: 2.3 h
SMILES: CCCCCCCC(=O)N[C@H](CN1CCCC1)[C@H](O)c1ccc2c(c1)OCCO2 [eliglustat]
